Experiments:
Format in all cases: functional
[1] = tested on: Cryptococcus neoformans; assay: Antifungal activity against flucytosine-resistant Cryptococcus neoformans 280 at 64 ug/ml after 72 hrs by time-kill method
Procedure, shortened: (§1)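 Time-kill assay run as in the authors' earlier method. […] Read-out was log10 CFU/ml after 72 h incubation, compared with a drug-free control.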

[2] = tested on: Cryptococcus neoformans; assay: Antifungal activity against flucytosine-resistant Cryptococcus neoformans 98.1121 by checkerboard method
[3] = tested on: Cryptococcus neoformans; assay: Antifungal activity against flucytosine-resistant Cryptococcus neoformans 533 by Etest method in presence of amphotericin B
[4] = tested on: Cryptococcus neoformans; assay: Antifungal activity against flucytosine-resistant Cryptococcus neoformans 98.0176 by Etest method in presence of amphotericin B
[5] = tested on: Cryptococcus neoformans; assay: Antifungal activity against flucytosine-resistant Cryptococcus neoformans 550 by checkerboard method
[6] = tested on: Cryptococcus neoformans; assay: Antifungal activity against flucytosine-resistant Cryptococcus neoformans 280 by checkerboard method
[7] = tested on: Cryptococcus neoformans; assay: Antifungal activity against flucytosine-resistant Cryptococcus neoformans 98.1121 at 64 ug/ml after 72 hrs by time-kill method
Procedure, shortened: (§2)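 Time-kill assay on flucytosine-resistant isolates. […] Viable counts were taken as log10 CFU per ml after 72 h of incubation.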

[8] = tested on: Cryptococcus neoformans; assay: Antifungal activity against flucytosine-resistant Cryptococcus neoformans 276 by Etest method in presence of amphotericin B
[9] = tested on: Cryptococcus neoformans; assay: Antifungal activity against flucytosine-resistant Cryptococcus neoformans 285 by checkerboard method in presence of amphotericin B
[10] = tested on: Cryptococcus neoformans; assay: Antifungal activity against flucytosine-resistant Cryptococcus neoformans 276 at 64 ug/ml after 72 hrs by time-kill method; procedure, shortened: as §1
[11] = tested on: Cryptococcus neoformans; assay: Antifungal activity against flucytosine-resistant Cryptococcus neoformans 550 by Etest method in presence of amphotericin B
[12] = tested on: Cryptococcus neoformans; assay: Antifungal activity against flucytosine-resistant Cryptococcus neoformans 276 by checkerboard method
[13] = tested on: Cryptococcus neoformans; assay: Antifungal activity against flucytosine-resistant Cryptococcus neoformans 285 by checkerboard method
[14] = tested on: Cryptococcus neoformans; assay: Antifungal activity against flucytosine-resistant Cryptococcus neoformans 98.0673 by Etest method in presence of amphotericin B
[15] = tested on: Cryptococcus neoformans; assay: Antifungal activity against flucytosine-resistant Cryptococcus neoformans 533 by checkerboard method
[16] = tested on: Cryptococcus neoformans; assay: Antifungal activity against flucytosine-resistant Cryptococcus neoformans 98.0673 at 64 ug/ml after 72 hrs by time-kill method; procedure, shortened: as §1
[17] = tested on: Cryptococcus neoformans; assay: Antifungal activity against flucytosine-resistant Cryptococcus neoformans 550 at 64 ug/ml after 72 hrs by time-kill method; procedure, shortened: as §1
[18] = tested on: Cryptococcus neoformans; assay: Antifungal activity against flucytosine-resistant Cryptococcus neoformans 18476 at 64 ug/ml after 72 hrs by time-kill method; procedure, shortened: as §1
[19] = tested on: Cryptococcus neoformans; assay: Antifungal activity against flucytosine-resistant Cryptococcus neoformans 533 by checkerboard method in presence of amphotericin B
[20] = tested on: Cryptococcus neoformans; assay: Antifungal activity against flucytosine-resistant Cryptococcus neoformans 99.1026 by checkerboard method in presence of amphotericin B
[21] = tested on: Cryptococcus neoformans; assay: Antifungal activity against flucytosine-resistant Cryptococcus neoformans 98.0176 by checkerboard method
[22] = tested on: Cryptococcus neoformans; assay: Antifungal activity against flucytosine-resistant Cryptococcus neoformans 285 by Etest method in presence of amphotericin B
[23] = tested on: Cryptococcus neoformans; assay: Antifungal activity against flucytosine-resistant Cryptococcus neoformans 98.0673 by checkerboard method
[24] = tested on: Cryptococcus neoformans; assay: Antifungal activity against flucytosine-resistant Cryptococcus neoformans 550 by checkerboard method in presence of amphotericin B
[25] = tested on: Cryptococcus neoformans; assay: Antifungal activity against flucytosine-resistant Cryptococcus neoformans 18476 by checkerboard method in presence of amphotericin B
[26] = tested on: Cryptococcus neoformans; assay: Antifungal activity against flucytosine-resistant Cryptococcus neoformans 99.1026 at 64 ug/ml after 72 hrs by time-kill method; procedure, shortened: as §2
[27] = tested on: Cryptococcus neoformans; assay: Antifungal activity against flucytosine-resistant Cryptococcus neoformans 533 at 64 ug/ml after 72 hrs by time-kill method; procedure, shortened: as §1
[28] = tested on: Cryptococcus neoformans; assay: Antifungal activity against flucytosine-resistant Cryptococcus neoformans 98.0673 by checkerboard method in presence of amphotericin B
[29] = tested on: Cryptococcus neoformans; assay: Antifungal activity against flucytosine-resistant Cryptococcus neoformans 98.1121 by checkerboard method in presence of amphotericin B
[30] = tested on: Cryptococcus neoformans; assay: Antifungal activity against flucytosine-resistant Cryptococcus neoformans 98.1121 by Etest method in presence of amphotericin B
[31] = tested on: Cryptococcus neoformans; assay: Antifungal activity against flucytosine-resistant Cryptococcus neoformans 18476 by checkerboard method
[32] = tested on: Cryptococcus neoformans; assay: Antifungal activity against flucytosine-resistant Cryptococcus neoformans 276 by checkerboard method in presence of amphotericin B
[33] = tested on: Cryptococcus neoformans; assay: Antifungal activity against flucytosine-resistant Cryptococcus neoformans 99.1026 by Etest method in presence of amphotericin B
[34] = tested on: Cryptococcus neoformans; assay: Antifungal activity against flucytosine-resistant Cryptococcus neoformans 98.0176 by checkerboard method in presence of amphotericin B
[35] = tested on: Cryptococcus neoformans; assay: Antifungal activity against flucytosine-resistant Cryptococcus neoformans 99.1026 by checkerboard method
[36] = tested on: Cryptococcus neoformans; assay: Antifungal activity against flucytosine-resistant Cryptococcus neoformans 280 by Etest method in presence of amphotericin B
[37] = tested on: Cryptococcus neoformans; assay: Antifungal activity against flucytosine-resistant Cryptococcus neoformans 280 by checkerboard method in presence of amphotericin B
[38] = tested on: Cryptococcus neoformans; assay: Antifungal activity against flucytosine-resistant Cryptococcus neoformans 18476 by Etest method in presence of amphotericin B
[39] = tested on: Cryptococcus neoformans; assay: Antifungal activity against flucytosine-resistant Cryptococcus neoformans 98.0176 at 64 ug/ml after 72 hrs by time-kill method; procedure, shortened: as §1

Q: How did the log10CFU/ml [1] turn out when `Nc1nc(=O)[nH]cc1F` [FLUCYTOSINE] was run?
A: The log10CFU/ml was 7.4.

Q: And the MIC [2]?
A: Its MIC is 256 µg/mL.

Q: And the MIC [3]?
A: Its MIC is greater than 32 µg/mL.

Q: What about the MIC [4] of the same molecule?
A: Its MIC is greater than 32 µg/mL.

Q: And the MIC [5]?
A: Its MIC is 128 µg/mL.

Q: What about the MIC [6] of the same molecule?
A: Its MIC is 256 µg/mL.

Q: And the log10CFU/ml [7]?
A: The log10CFU/ml was 7.5.

Q: What about the MIC [8] of the same molecule?
A: The MIC was greater than 32 µg/mL.

Q: And the MIC [9]?
A: Its MIC is 0.25 µg/mL.

Q: What about the log10CFU/ml [10] of the same molecule?
A: Its log10CFU/ml is 7.3.

Q: What about the MIC [11] of the same molecule?
A: Its MIC is greater than 32 µg/mL.

Q: What about the MIC [12] of the same molecule?
A: Its MIC is 256 µg/mL.

Q: What about the MIC [13] of the same molecule?
A: The MIC was 32 µg/mL.

Q: What about the MIC [14] of the same molecule?
A: Its MIC is greater than 32 µg/mL.

Q: And the MIC [15]?
A: Its MIC is 256 µg/mL.

Q: And the log10CFU/ml [16]?
A: Its log10CFU/ml is 7.4.

Q: And the log10CFU/ml [17]?
A: The log10CFU/ml was 7.2.

Q: And the log10CFU/ml [18]?
A: Its log10CFU/ml is 7.5.

Q: What about the MIC [19] of the same molecule?
A: Its MIC is 0.5 µg/mL.

Q: What about the MIC [20] of the same molecule?
A: Its MIC is 1 µg/mL.

Q: And the MIC [21]?
A: Its MIC is 64 µg/mL.

Q: And the MIC [22]?
A: Its MIC is greater than 32 µg/mL.

Q: And the MIC [23]?
A: The MIC was 64 µg/mL.

Q: And the MIC [24]?
A: The MIC was 0.5 µg/mL.

Q: And the MIC [25]?
A: The MIC was 1 µg/mL.

Q: What about the log10CFU/ml [26] of the same molecule?
A: Its log10CFU/ml is 7.1.

Q: What about the log10CFU/ml [27] of the same molecule?
A: The log10CFU/ml was 7.5.

Q: And the MIC [28]?
A: The MIC was 16 µg/mL.

Q: What about the MIC [29] of the same molecule?
A: Its MIC is 0.25 µg/mL.

Q: What about the MIC [30] of the same molecule?
A: Its MIC is greater than 32 µg/mL.

Q: And the MIC [31]?
A: The MIC was 256 µg/mL.

Q: What about the MIC [32] of the same molecule?
A: Its MIC is 4 µg/mL.

Q: What about the MIC [33] of the same molecule?
A: Its MIC is greater than 32 µg/mL.

Q: And the MIC [34]?
A: The MIC was 0.5 µg/mL.

Q: What about the MIC [35] of the same molecule?
A: Its MIC is 32 µg/mL.

Q: And the MIC [36]?
A: The MIC was greater than 32 µg/mL.

Q: And the MIC [37]?
A: The MIC was 0.5 µg/mL.

Q: And the MIC [38]?
A: The MIC was greater than 32 µg/mL.

Q: And the log10CFU/ml [39]?
A: Its log10CFU/ml is 7.4.

— ChEMBL document CHEMBL1142133 (2007)
